From ChEMBL document CHEMBL1149758, “N-[2-(5,5-dimethyl-1,3-dioxane-2-yl)ethyl]amino acids: their synthesis, anti-inflammatory evaluation and QSAR analysis” (Eur J Med Chem, 2008) come the findings set out here.

Active and inactive are the calls of the source. The rule behind the calls is not given here.

This assay has as its system Mus musculus. The assay is described as follows: Antiinflammatory activity against xylene-induced ear edema in ICR mouse at 20 mg/kg, po. The format is functional, organism-based. Also noted: dose 20 mg/kg. In outline: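 Mice dosed orally with compound suspended in CMC (2.0 mg/mL), vehicle group given CMC, aspirin in CMC as positive control; 30 min later 0.03 mL xylene applied to both surfaces of right ear, left ear untreated. After 2 h mice killed, 7 mm ear punches weighed; edema = right minus left section weight, expressed as % inhibition. n = 11; ANOVA, p < 0.05.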
In the case of `CC1(C)COC(CCN[C@@H](Cc2ccccc2)C(=O)O)OC1`, the result was Active. For the compound `CC1(C)COC(CCN[C@@H](CCCNC(=N)N)C(=O)O)OC1`, the outcome was Active.

Take `CC(C)C[C@H](NCCC1OCC(C)(C)CO1)C(=O)O`: the result was Active. Consider `CC[C@H](C)[C@H](NCCC1OCC(C)(C)CO1)C(=O)O`, for which the outcome was Active. On to `CC1(C)COC(CCNCC(=O)O)OC1`, for which the result was Active.

Take `CC1(C)COC(CCN[C@@H](Cc2c[nH]c3ccccc23)C(=O)O)OC1`: the result was Active.

For `C[C@@H](O)[C@H](NCCC1OCC(C)(C)CO1)C(=O)O`, the outcome was Active. Regarding `CC1(C)COC(CCN[C@@H](CCC(N)=O)C(=O)O)OC1`, the result was Active. As to `CC(C)[C@H](NCCC1OCC(C)(C)CO1)C(=O)O`, the outcome was Active.

Regarding `CC1(C)COC(CCN[C@@H](CC(=O)O)C(=O)O)OC1`, the outcome was Active. On to `CC1(C)COC(CCN[C@@H](Cc2ccc(O)cc2)C(=O)O)OC1`, for which the result was Active. With `CC1(C)COC(CCN2CCC[C@H]2C(=O)O)OC1`, the result was Active. With `CC1(C)COC(CCN[C@@H](CO)C(=O)O)OC1`, the outcome was Active. For the compound `CC1(C)COC(CCN[C@@H](Cc2c[nH]cn2)C(=O)O)OC1`, the result was Active.

For `C[C@H](NCCC1OCC(C)(C)CO1)C(=O)O`, the outcome was Active. With `CC1(C)COC(CCN[C@@H](CCCCN)C(=O)O)OC1`, the outcome was Active. Take `CC1(C)COC(CCN[C@@H](CCC(=O)O)C(=O)O)OC1`: the result was Active. As for `CC1(C)COC(CCN[C@@H](CC(N)=O)C(=O)O)OC1`, the outcome was Active. With `CSCC[C@H](NCCC1OCC(C)(C)CO1)C(=O)O`, the result was Active.
